Test results from ChEMBL document CHEMBL4699419, “Antileishmanial assessment of isoxazole derivatives against L. donovani” (RSC Med Chem, 2020).
Active and inactive are the calls of the source. No cut-off for these calls is given here.

How the values were obtained:
Leishmania donovani [1] = test: Antileishmanial activity against Leishmania donovani amastigotes infected in golden hamster assessed as reduction in parasite burden in spleen at 50 mg/kg, ip initiated after 2 days of pre-treatment biopsy administered for 5 days and measured on day 28 by giemsa staining based assay relative to control; assay type: functional; conditions: for inhibition: time 28.0 day; for inhibition in vivo at 50 mg/kg: 672 h, time 28 day
Outline: (§1)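 Male inbred golden hamsters, 40–45 g, infected with L. donovani. Animals with +1 infection on pre-treatment spleen biopsy randomized, five per group. Intraperitoneal dosing in a vehicle of 10% Tween-80/ethanol (70:30) in ddH2O, 10% final, began 2 days after biopsy and ran 5 consecutive days; vehicle-only controls. Giemsa-stained spleen biopsies taken on day 7 or 28; percentage inhibition computed from initial, treated and untreated-control amastigote counts.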

Leishmania donovani [2] = test: Antileishmanial activity against late log phase promastigote stage of Leishmania donovani MHOM/IN/80/Dd8 harboring luciferase reporter gene incubated for 72 hrs by Steady-Glo luminescence assay; assay type: functional, organism-based; conditions: Leishmania donovani, MHOM/IN/80/Dd8, 72 h; read-out: IC50
Outline: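 Luciferase-transfected promastigotes kept at 25 ± 1 °C in medium 199 + 10% heat-inactivated FCS + G418 (20 μg ml–1). Late-log cells (5 × 10^5 per well) grown 72 h with graded compound concentrations from DMSO, DMSO dilution controls. Aliquot mixed 1:1 with Steady-Glo, luminescence (RLU) read; % inhibition vs control. IC50 by Probit regression, three independent experiments.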

Leishmania donovani [3] = test: Antileishmanial activity against Leishmania donovani amastigotes infected in golden hamster assessed as reduction in parasite burden in spleen at 50 mg/kg, ip initiated after 2 days of pre-treatment biopsy administered for 5 days and measured on day 7 by giemsa staining based assay relative to control; assay type: functional; conditions: for inhibition in vivo at 50 mg/kg: 168 h, time 7 day; for inhibition: time 7.0 day; outline: as §1
[4] = Selectivity index, ratio of CC50 for mouse J774.A1 cells to IC50 for amastigote form of Leishmania donovani MHOM/IN/80/Dd8; assay type: toxicity; conditions: read-out: Ratio CC50/IC50
Outline: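 Macrophages infected at a 1:10 ratio with stationary promastigotes, then treated 72 h at 37 °C; luminescence read with Steady-Glo. IC50 values from probit analysis.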

Leishmania donovani [5] = test: Antileishmanial activity against Leishmania donovani MHOM/IN/80/Dd8 promastigotes harboring luciferase reporter gene infected in mouse J774 cells assessed as inhibition of amastigote growth incubated for 72 hrs by Steady-Glo luminescence assay; assay type: functional, organism-based; conditions: Leishmania donovani, MHOM/IN/80/Dd8, J774, 72 h; read-out: IC50
Outline: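 J774A.1 mouse macrophages (2 × 10^5 per well, RPMI-1640 + 10% FCS, 37 °C CO2) infected after 24 h with stationary-phase luciferase-transgenic promastigotes at 1:10 macrophage:parasite; compounds in complete medium for 72 h at 37 °C. Medium swapped for PBS, Steady-Glo added, luminescence read; % inhibition vs untreated control RLU. IC50 by Probit log dose/response regression, three independent experiments.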

[6] = Cytotoxicity against mouse J774A1 cells assessed as reduction in cell viability incubated for 48 hrs by MTT assay; assay type: cell-based, J774.A1
Outline: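 J774A.1 macrophages, 0.2 × 10^6 per well, incubated overnight at 37 °C in 5% CO2, then exposed to compounds in DMSO for 48 h, with DMSO dilutions as controls. Viability read by MTT formazan at 600 nm. CC50 = 50% viability reduction versus medium-only cells, from probit regression; three independent experiments.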

Leishmania donovani [7] = test: Antileishmanial activity against Leishmania donovani amastigotes infected in golden hamster assessed as reduction in parasite burden in spleen at 100 mg/kg, po initiated after 2 days of pre-treatment biopsy administered for 5 days and measured on day 28 by giemsa staining based assay relative to control; assay type: functional; conditions: 672 h, time 28 day
Outline: (§2)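 Male inbred golden hamsters, 40–45 g, infected with L. donovani. Animals with +1 infection on pre-treatment spleen biopsy (5–15 amastigotes/100 spleen cell nuclei) randomized, five per group. Oral dosing in 5% carboxymethyl cellulose vehicle began 2 days after biopsy and ran 5 consecutive days; vehicle-only infected controls. Giemsa-stained spleen biopsies taken on day 7 or 28 after the last dose; PI = 100 – [ANAT × 100/(INAT × TIUC)].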

Leishmania donovani [8] = test: Antileishmanial activity against Leishmania donovani amastigotes infected in golden hamster assessed as reduction in parasite burden in spleen at 100 mg/kg, po initiated after 2 days of pre-treatment biopsy administered for 5 days and measured on day 7 by giemsa staining based assay relative to control; assay type: functional; conditions: 168 h, time 7 day; outline: as §2
Leishmania amazonensis [9] = test: Antileishmanial activity against intracellular amastigote stage of Leishmania amazonensis; assay type: functional, organism-based
Leishmania amazonensis [10] = test: Antileishmanial activity against promastigote form of Leishmania amazonensis; assay type: functional, organism-based
Leishmania donovani [11] = test: Antileishmanial activity against Leishmania donovani amastigotes infected in golden hamster assessed as reduction in parasite burden in spleen at 30 mg/kg, po initiated after 2 days of pre-treatment biopsy administered for 5 days and measured on day 7 by giemsa staining based assay relative to control; assay type: functional; conditions: 168 h, time 7 day; outline: as §2
Leishmania donovani [12] = test: Antileishmanial activity against Leishmania donovani amastigotes infected in golden hamster assessed as reduction in parasite burden in spleen at 30 mg/kg, po initiated after 2 days of pre-treatment biopsy administered for 5 days and measured on day 28 by giemsa staining based assay relative to control; assay type: functional; conditions: 672 h, time 28 day; outline: as §2
Leishmania amazonensis [13] = test: Antileishmanial activity against intracellular amastigote stage of Leishmania amazonensis (IFLA/BR/1967/PH8 strain) assessed as reduction in parasite viability incubated for 24 hrs by Neubauer chamber cell counting method; assay type: functional, organism-based; conditions: IFLA/BR/1967/PH8, 24 h
Leishmania amazonensis [14] = test: Antileishmanial activity against promastigote form of Leishmania amazonensis (IFLA/BR/1967/PH8 strain) assessed as reduction in parasite viability incubated for 72 hrs by MTT assay; assay type: functional, organism-based; conditions: IFLA/BR/1967/PH8, 72 h
[15] = Half life in golden hamster at 100 mg/kg, po measured upto 24 hrs by LC/MS-MS analysis; assay type: ADME, organism-based, Mesocricetus auratus; conditions: in vivo
Outline: (§3)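 Male Syrian hamsters, three per group; single oral dose of 100 mg kg–1 as a suspension in 0.5% sodium carboxymethylcellulose. Plasma concentrations followed over 24 h by LC–MS/MS with electrospray ionization. Parameters derived by non-compartmental analysis; mean ± SD of n = 3.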

[16] = MRT in golden hamster at 100 mg/kg, po measured upto 24 hrs by LC/MS-MS analysis; assay type: ADME, organism-based, Mesocricetus auratus; conditions: in vivo; outline: as §3
[17] = AUC (0 to infinity) in golden hamster at 100 mg/kg, po measured upto 24 hrs by LC/MS-MS analysis; assay type: ADME, organism-based, Mesocricetus auratus; design: route oral, dose 100 mg/kg, time <=24; conditions: in vivo; outline: as §3
[18] = Drug metabolism in golden hamster at 100 mg/kg, po measured upto 24 hrs by LC/MS-MS analysis; assay type: ADME, organism-based, Mesocricetus auratus; conditions: in vivo
[19] = Tmax in golden hamster at 100 mg/kg, po measured upto 24 hrs by LC/MS-MS analysis; assay type: ADME, organism-based, Mesocricetus auratus; conditions: in vivo; outline: as §3
[20] = Cmax in golden hamster at 100 mg/kg, po measured upto 24 hrs by LC/MS-MS analysis; assay type: ADME, organism-based, Mesocricetus auratus; design: route oral, dose 100 mg/kg, time <=24; conditions: in vivo; outline: as §3

Row | SMILES | IC50 (Leishmania donovani [2]) | inhibition in vivo at 50 mg/kg (Leishmania donovani [3]) | selectivity ratio [4] | IC50 (Leishmania donovani [5]) | CC50 at 48 h [6] | inhibition in vivo at 50 mg/kg (Leishmania donovani [1]) | further results
1 | COC(=O)c1c([N+](=O)[O-])noc1-c1ccccc1F | 2.87 µM | 36% | 2.19 | 16.1 µM | – | – | inhibition (Leishmania donovani [1]): inactive
2 | COC(=O)c1c([N+](=O)[O-])noc1-c1ccc(Cl)cc1Cl | 1.82 µM | 39.5% | 4.49 | 4.38 µM | 19.7 µM | 29% | –
3 | COC(=O)c1c(NCCNc2ccnc3cc(Cl)ccc23)noc1-c1ccc([N+](=O)[O-])cc1 | 1.87 µM | – | 4.16 | 0.91 µM | 3.79 µM | – | inhibition (Leishmania donovani [1]): inactive; inhibition (Leishmania donovani [3]): inactive
4 | COC(=O)c1c([N+](=O)[O-])noc1-c1cc2c(cc1[N+](=O)[O-])OCO2 | 0.67 µM | 36% | 6.51 | 17.4 µM | 113 µM | 71.2% | inhibition in vivo at 100 mg/kg (Leishmania donovani [7]): 66%; inhibition in vivo at 100 mg/kg (Leishmania donovani [8]): 48.4%
5 | COC(=O)c1c(NCc2ccc(Cl)cc2)noc1-c1ccc(Cl)cc1Cl | 14.1 µM | 29.2% | 56.6 | 3.1 µM | 176 µM | – | inhibition (Leishmania donovani [1]): inactive
6 | COC(=O)c1c(NCCNc2ccnc3cc(Cl)ccc23)noc1-c1ccc(Cl)cc1Cl | 1.86 µM | 19.3% | 4.05 | 0.85 µM | 3.45 µM | – | inhibition (Leishmania donovani [1]): inactive
7 | COc1cc(-c2cc(-c3ccc4c(c3)OCO4)no2)cc(OC)c1OC | – | – | – | – | – | – | IC50 (Leishmania amazonensis [9]): 2.9 µM; IC50 (Leishmania amazonensis [10]): 18.3 µM
8 | COC(=O)c1c(NCCCNc2ccnc3cc(Cl)ccc23)noc1-c1ccc(Cl)cc1Cl | 3.82 µM | 62% | 9.67 | 3.21 µM | 31.1 µM | 9.23% | –
9 | CCCCCCCCCCCCCCCCOP(=O)([O-])OCC[N+](C)(C)C [MILTEFOSINE] | 2.52 µM | – | 5.76 | 9.25 µM | 53.3 µM | – | inhibition in vivo at 30 mg/kg (Leishmania donovani [11]): 97.3%; inhibition in vivo at 30 mg/kg (Leishmania donovani [12]): 98.4%
10 | COC(=O)c1c(NCc2ccccc2)noc1-c1ccc([N+](=O)[O-])cc1 | 3.9 µM | 44% | 6.16 | 13.8 µM | 85.4 µM | 75.2% | –
11 | COC(=O)c1c(NCc2ccc(Cl)cc2)noc1-c1cc2c(cc1[N+](=O)[O-])OCO2 | 15.5 µM | 13.5% | 7 | 4.59 µM | 33 µM | 2.08% | –
12 | COC(=O)c1c(NCc2ccc(OC)cc2OC)noc1-c1ccc(Cl)cc1Cl | 8.34 µM | 50.9% | 6 | 5.48 µM | 32.1 µM | 38% | –
13 | COc1cc(-c2cc(-c3cc(OC)c(OC)c(OC)c3)on2)cc(OC)c1OC | – | – | – | – | – | – | IC50 (Leishmania amazonensis [9]): 2.9 µM; IC50 (Leishmania amazonensis [10]): 18.3 µM
14 | O=[N+]([O-])c1ccc(-c2cc(-c3ccc(CCl)cc3)on2)o1 | – | – | – | – | – | – | IC50 (Leishmania amazonensis [13]): 0.6 µM; IC50 (Leishmania amazonensis [14]): 3.5 µM
15 | COC(=O)c1c(NCc2ccc(C(C)(C)C)cc2)noc1-c1cc2c(cc1[N+](=O)[O-])OCO2 | 2.14 µM | 71.1% | 14 | 0.54 µM | 7.49 µM | 28.6% | half-life [15]: 3.78 h; inhibition in vivo at 100 mg/kg (Leishmania donovani [7]): 12.7%; MRT [16]: 9.53 h; AUC(0-inf) [17]: 149 ng·h/mL; inhibition in vivo at 100 mg/kg (Leishmania donovani [8]): 69.5%; Drug metabolism [18]: Metabolite_Detected; Tmax [19]: 3 h; Cmax [20]: 15.4 ng/mL
16 | COC(=O)c1c(NCCCCNc2ccnc3cc(Cl)ccc23)noc1-c1cc2c(cc1[N+](=O)[O-])OCO2 | 4.5 µM | 20% | 7.97 | 8.49 µM | 67.7 µM | 4.38% | –
17 | COC(=O)c1c(NCCCCNc2ccnc3cc(Cl)ccc23)noc1-c1ccccc1[N+](=O)[O-] | 1.95 µM | – | 8.99 | 8.63 µM | 77.7 µM | – | inhibition (Leishmania donovani [1]): inactive; inhibition (Leishmania donovani [3]): inactive
